Calls of active or inactive are those of the source. The rule behind the calls is not given here.
How the values were obtained:
[1] = target: Anthrax toxin receptor 2 (Homo sapiens, UniProt P58335, C175A/R40C); test: Inhibition of CMG2 (40 to 217) C175A and R40C double mutant (unknown origin) interaction to full length PA E733C mutant expressed in Escherichia coli by FRET assay
[2] = Antiangiogenic activity in HMVEC assessed as inhibition of endothelial cell migration after 4 hrs by stereomicroscopic analysis; assay type: functional, cell-based; conditions: Homo sapiens
Outline: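 HMVEC-d (EGM-2, used before passage 7) resuspended in EBM with 0.1% BSA, 20,000 cells on fibronectin-coated 8.0 μm-pore polycarbonate transwells; migration toward full (5%) serum media ± compound for 4 h. Non-migrated cells swabbed off, membranes fixed and Diff-Quick stained. Data normalized to untreated control; two independent experiments, n=3 each; IC50 from binding isotherm fit.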

[3] = test system: Mus musculus; test: Toxicity in C57BL/6J mouse assessed as hunched posture at 20 mg/kg, po or 10 mg/kg, ip measured on day 5; assay type: organism-based; conditions: in vivo
[4] = test system: Mus musculus; test: Toxicity in C57BL/6J mouse assessed as weight loss at 20 mg/kg, po or 10 mg/kg, ip measured on day 5; assay type: organism-based; conditions: in vivo
[5] = Cytostatic toxicity against HMVEC at 1 to 30 uM after 24 to 72 hrs by fluorescence assay; conditions: human
Outline: (§1)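 HMVEC-d (EGM-2, before passage 7) seeded at 2000 cells/well, medium swapped after attachment for EGM-2 ± compound; grown 1 or 3 days, then quantified by Cyquant fluorescence. Fold-proliferation = experimental readout / day-0 ethanol-fixed wells; normalized to untreated wells. Four independent experiments, n=4 wells each; t-test with Bonferroni correction.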

[6] = test system: Mus musculus; test: Antiangiogenic activity in C57BL/6J mouse assessed as bFGF-induced angiogenesis at 20 mg/kg, po or 10 mg/kg, ip measured on day 5 by corneal micropocket assay; assay type: functional, organism-based; conditions: Cornea
Outline: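 bFGF pellet (80 ng) implanted in cornea; groups of five mice dosed daily from implantation day, either 20 mg/kg by oral gavage in 5% ethanol or 10 mg/kg/day IP in 2.5% DMSO/5% Cremaphor EL/5% Tween-80/7.5% N-methyl-2-pyrrolidone/0.9% NaCl; vehicle-only controls. Vascular response area measured by slit lamp on postoperative day 5, typically 10 eyes per group.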

[7] = Cytotoxicity against HMVEC at 1 to 30 uM after 24 to 72 hrs by fluorescence assay; conditions: human; outline: as §1
[8] = Cmax in C57BL/6J mouse at 20 mg/kg, ip after 6 to 24 hrs; assay type: ADME, organism-based; set-up: dose 20 mg/kg, route intraperitoneal; conditions: in vivo
[9] = test system: Mus musculus; test: Toxicity in C57BL/6J mouse assessed as behavioral abnormalities at 20 mg/kg, po or 10 mg/kg, ip measured on day 5; assay type: organism-based; conditions: in vivo

Sequence of Anthrax toxin receptor 2 (P58335 34-489 R40C/C175A limits assumed): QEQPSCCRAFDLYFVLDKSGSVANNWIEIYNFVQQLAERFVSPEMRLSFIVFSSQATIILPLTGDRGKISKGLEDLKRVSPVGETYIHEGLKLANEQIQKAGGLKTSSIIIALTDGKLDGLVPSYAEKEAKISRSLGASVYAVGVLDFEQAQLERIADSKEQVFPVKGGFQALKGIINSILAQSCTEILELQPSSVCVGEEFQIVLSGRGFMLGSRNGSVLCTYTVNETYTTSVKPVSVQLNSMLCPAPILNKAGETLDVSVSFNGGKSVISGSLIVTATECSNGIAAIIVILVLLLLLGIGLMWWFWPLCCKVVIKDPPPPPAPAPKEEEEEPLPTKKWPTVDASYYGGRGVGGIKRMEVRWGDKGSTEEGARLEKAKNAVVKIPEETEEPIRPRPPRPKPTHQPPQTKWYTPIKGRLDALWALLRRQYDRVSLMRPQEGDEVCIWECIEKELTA

`Oc1cc(O)c2c(c1)O[C@H](c1ccc(O)c(O)c1)[C@H](O)C2` [(-)-EPICATECHIN] showed an IC50 [1] greater than 300 µM.

`O=C(O)/C=C/c1ccc(O)c(O)c1` [CAFFEIC ACID] gave an IC50 [1] greater than 300 µM.

Compound `COc1cc(/C=C/C(=O)CC(=O)/C=C/c2ccc(O)c(OC)c2)ccc1O` [CURCUMIN] has an IC50 [1] greater than 300 µM.

For `O=C(O)CCc1ccc(O)c(O)c1` [DIHYDROCAFFEIC ACID], the IC50 [1] was greater than 300 µM.

With `NCCc1ccc(O)c(O)c1` [DOPAMINE] the IC50 [1] was greater than 300 µM.

For `Oc1cc(O)c2c(c1)O[C@H](c1cc(O)c(O)c(O)c1)[C@H](O)C2` [EPIGALLOCATECHIN], the IC50 [1] was greater than 300 µM.

Compound `COC(=O)c1cc(O)c(O)c(O)c1` [GALLIC ACID METHYL ESTER] has an IC50 [1] greater than 300 µM.

Compound `O=C(O)c1cc(O)c(O)c(O)c1` [GALLIC ACID] has an IC50 [1] greater than 300 µM.

Compound `COC(=O)c1ccc(O)c(O)c1` [METHYL PROTOCATECHUATE] has an IC50 [1] greater than 300 µM.

In the case of `O=c1c(O)c(-c2cc(O)c(O)c(O)c2)oc2cc(O)cc(O)c12` [MYRICETIN], the IC50 [1] is reported as greater than 300 µM.

In the case of `O=C(OC[C@H]1O[C@@H](OC(=O)c2cc(O)c(O)c(O)c2)[C@H](OC(=O)c2cc(O)c(O)c(O)c2)[C@@H](OC(=O)c2cc(O)c(O)c(O)c2)[C@@H]1OC(=O)c1cc(O)c(O)c(O)c1)c1cc(O)c(O)c(O)c1` [PENTAGALLOYL GLUCOSE], the IC50 [2] is reported as 0.82 µM, the Activity [3] is reported as “Non-toxic” and the IC50 [1] is reported as 0.3 µM. For the same compound, the Activity [4] was “Non-toxic”, the Activity [5] was “Non-toxic” and the inhibition [6] was “Active”. The Activity [7] was “Non-toxic”, the Cmax [8] was less than 1000 nM and the Activity [9] was “Non-toxic”.

Compound `CCCOC(=O)c1cc(O)c(O)c(O)c1` [PROPYL GALLATE] has an IC50 [1] greater than 300 µM.

`O=C(O)c1ccc(O)c(O)c1` [PROTOCATECHUIC ACID] showed an IC50 [1] greater than 300 µM.

Work on `O=c1c(O)c(-c2ccc(O)c(O)c2)oc2cc(O)cc(O)c12` [QUERCETIN] yielded an IC50 [1] greater than 300 µM.

Work on `O=C(OC[C@H]1O[C@@H](OC(=O)c2cc(O)c(O)c(OC(=O)c3cc(O)c(O)c(O)c3)c2)[C@H](OC(=O)c2cc(O)c(O)c(OC(=O)c3cc(O)c(O)c(O)c3)c2)[C@@H](OC(=O)c2cc(O)c(O)c(OC(=O)c3cc(O)c(O)c(O)c3)c2)[C@@H]1OC(=O)c1cc(O)c(O)c(OC(=O)c2cc(O)c(O)c(O)c2)c1)c1cc(O)c(O)c(OC(=O)c2cc(O)c(O)c(O)c2)c1` [TANNIC ACID] yielded an IC50 [1] greater than 300 µM.

In the case of `COc1cc(C(=O)O)ccc1O` [VANILLIC ACID], the IC50 [1] is reported as greater than 300 µM.
